Screens: PubChem BioAssay, several laboratories
Shown are actives, neighbours in structure and some others; about 5.6% of the full set was active somewhere.
GRIN3A LBD mod – binders of NR3A ligand-binding domain, primary screen, biophysical, differential scanning fluorimetry, uHTS. AID 1259313, 2017. Tm shift relative to glycine control, % at 25 µM. 2.5% of 340,000 active. Glutamate receptor ionotropic, NMDA 3A (GRIN3A) ligand-binding domain. NR3A LBD differential scanning fluorimetry, Tm shift; 0% = protein alone, 100% = glycine-bound protein;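 active means melting temperature shift of at least 10% of the positive control shift, at one fixed dose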
MPTP inh – mitochondrial permeability transition pore inhibitors, primary screen, biochemical, isolated mouse mitochondria, absorbance; Ca2+ swelling absorbance, 30 min; inhibition, % at 10 µM; 1.4% of 360,000 active; AID 602449, 2012;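 active means inhibition of 50% or more, scaled per plate between neutral and stimulator controls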;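 further: 0% = DMSO wells given calcium and 100% = 1 mM EGTA wells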
CHOP UPR activ – activators of apoptotic CHOP UPR arm, primary screen, cell-based, CHO-CHOP luciferase reporter, luminescence, uHTS | UPR activation; percent of tunicamycin response over DMSO baseline | activation, % at 10 µM | 0.34% of 330,000 active;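 active means at 10 µM dose, activation of 40% or more, normalized to positive control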;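 further: 100% = tunicamycin at 10 µg/mL and 0% = DMSO alone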
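measured by = luciferase luminescence | assay system = CHO-CHOP cells, stable luciferase reporter of PERK-eIF2a-CHOP signalling | amount = 500 reporter cells seeded per well | timing = 6 h compound exposure at 37 °C after overnight seeding | controls = positive tunicamycin 10 µg/mL, negative DMSO alone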
aDG glyco up – activators of alpha-DG glycosylation, primary screen, uHTS, Pro5-aDG cells, AlphaScreen; alpha-DG glycosylation AlphaScreen (IIH6); 0% Pro5, 100% B10-LARGE cell signal; activation, % at 10 µM; 0.22% of 360,000 active;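 active means activation of at least 8% versus controls, or a plate z-score of at least 8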;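 further: Pro5 are CHO cells carrying HIG-tagged alpha-DG that lacks glycosylation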
CHOP inhibitor – inhibitors of CHOP promoter induction, primary screen, cell-based, unfolded protein response, luciferase reporter | CHO-K1 CHOP-promoter luciferase, tunicamycin-induced, 15-18 h | inhibition, % at 10 µM | 3.8% of 220,000 active | AID 2732, 2010;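 active means compounds that reduced the stress-induced luciferase reporter signal by more than about 70% of percent inhibition, limit read from the data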;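 further: 0% = tunicamycin plus vehicle and 100% = wells without tunicamycin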
XBP1 UPR activ – activators of adaptive XBP1 UPR arm, primary screen, cell-based, CHO-XBP1 luciferase reporter, luminescence, uHTS; IRE1-XBP1 UPR activation; percent of tunicamycin response, DMSO as zero; activation, % at 20 µM; 0.33% of 330,000 active;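 active means versus positive control, 20 µM dose yields 30% or more activation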;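 further: 100% = tunicamycin at 10 µg/mL and 0% = DMSO only wells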
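Assay system: IRE1-XBP1 luciferase reporter CHO line. Input: 1000 cells/well. Buffer or medium: F12 with 10% serum. Doses: 20 µM, 1% DMSO. Times: overnight seeding at 37 °C, 6 h compound treatment at 37 °C. Technique: Steady-Glo luciferase glow luminescence, 10 min after reagent addition.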
Active calls of the source: *; x = no result shown.

SMILES	GRIN3A LBD mod	MPTP inh	CHOP UPR activ	aDG glyco up	CHOP inhibitor	XBP1 UPR activ
Cc1ccnc(NC(=O)/C=C/c2ccccc2Cl)c1	20*	2	-2	0	40	-4
CCOc1ccccc1C(=O)Nc1ccc(S(=O)(=O)Nc2nccc(C)n2)cc1	-1	0	-1	0	x	-1
CCOC(=O)c1nn(-c2ccc(OCC)cc2)c2nc(-c3cccc(OC)c3)c(C#N)c(=O)n12	7	3	1	0	39	-1
Cc1c(C=O)c2ccccn2c1C(=O)c1ccccc1	-1	-3	-2	0	72*	1
COc1ccc(-c2ccnc3nc(N4CCN(c5ccccc5)CC4)nn23)cc1	-6	7	2	0	72*	4
C/C(=N\Nc1cc(-c2ccccc2)nc(-c2ccc(Br)cc2)n1)c1cccc(N)c1	29*	4	3	0	x	8
CC(=O)c1c(C)[nH]c(C(=O)OCc2csc(CC(=O)Nc3ccccc3C)n2)c1C	-1	0	-1	1	x	-5
CSc1ccc(/C=N/NC(=O)CNc2cccc3ccccc23)cc1	19*	-2	-1	0	94*	-1
COCCCNC(=O)Cn1c(=O)oc2cc(S(=O)(=O)N3CC(C)CC(C)C3)ccc21 (stereo not given)	-1	1	0	0	x	-8
CN(C)c1ccc(S(=O)(=O)NCC(=O)OCC(=O)Nc2cc(Cl)cc(Cl)c2)cc1[N+](=O)[O-]	18*	6	0	0	67	-1
O=C(NOC(=O)c1c(F)cccc1Cl)c1ccc(Cl)c(Cl)c1	-2	10	-1	0	x	1
COc1cc(C=C2C(=O)c3ccccc3C2=O)ccc1O	0	5	1	0	8	-1
O=C(Oc1cccc2ccccc12)c1cc(Cl)nc2ccccc12	14*	-2	2	0	25	3
Cc1ccc(-c2csc(NC(=O)CCNC(=O)c3ccc(Cl)cc3)n2)cc1	1	1	1	0	-2	-1
Cc1ccc(-c2cc(N)n3nc(-c4ccc(C)cc4)cc3n2)cc1	27*	1	0	0	74*	-2
COc1ccc(CC/C(C)=N\NC(N)=O)cc1	-1	0	-1	0	-3	-2
Cc1c(Cl)cccc1NC(=O)CC1Sc2ccccc2NC1=O (stereo not given)	10*	1	0	0	1	1
COc1ccc(CCC(=O)NCC23CC4CC(CC(C4)C2)C3)cc1	0	0	-1	0	x	-4
Nc1ccccc1Sc1nc2ccccc2[nH]1	10*	0	0	0	19	-6
CCN(CC)CC(=O)Nc1cccc2c1C(=O)c1ccccc1C2=O	0	8	-1	0	77*	-4
NC(=O)c1ncn([C@@H]2O[C@H](CNCc3cccc(OC4CCCC4)c3)[C@@H](O)[C@H]2O)n1	17*	0	x	0	x	x
COc1ccc(-c2csc(C(O)c3ccc(F)c(OC)c3)n2)cc1 (stereo not given)	x	27	x	0	x	x
CCOc1ccc(CCNC(=O)C2CCCN(c3nn4c(=O)cc(C)nc4s3)C2)cc1OCC (stereo not given)	1	0	-1	0	45	-2
OC(c1ccc(Cl)c(Cl)c1)c1ncc(-c2ccccc2Cl)[nH]1 (stereo not given)	x	37	x	0	x	x
Cc1ccc(C(=O)Nc2ccc(S(=O)(=O)NC3=NCCCCC3)cc2)cc1S(=O)(=O)N1CCOCC1	1	1	1	0	x	-3
SMILES	GRIN3A LBD mod	MPTP inh	CHOP UPR activ	aDG glyco up	CHOP inhibitor	XBP1 UPR activ
O=C(N/N=C/c1ccc2c(c1)OCO2)c1ccc(NC(=O)c2ccccc2Cl)cc1	22*	1	3	0	x	-1
CC(C)(Oc1ccc(Cl)cc1)C(=O)Nc1ccc(S(=O)(=O)Nc2ncccn2)cc1	-3	-3	1	0	x	-2
Cc1cccc(C)c1OC(=O)CN1C(=O)c2ccccc2C1=O	0	0	2	0	x	-3
N#CC1=C(N)N2C(=C(C#N)C1c1ccccc1)Sc1ccccc12 (stereo not given)	x	x	-1	x	-25	-4
CCOC(=O)CNc1nc(Cl)nc(Nc2ccc(C)cc2)n1	-18	0	1	0	70*	-1
Cc1c(C(=O)NC(=S)Nc2ccc(N3CCOCC3)cc2)cccc1[N+](=O)[O-]	1	-1	3	0	23	-1
Cc1cc(C)n(Cc2ccc(Cl)c(Cl)c2)c(=O)c1S(=O)(=O)c1ccccc1	-3	0	x	0	74*	x
O=C(O)COc1ccccc1C(Nc1cccnc1)c1cc(Cl)c2cccnc2c1O (stereo not given)	1	4	-2	0	-6	-2
OC(COCc1ccccc1)CN1CCCC1 (stereo not given)	11*	0	-1	0	-5	-4
COc1cc(C(=O)Nc2ccc3c(c2)N(C(=O)CN2CCN(C)CC2)c2ccccc2CC3)cc(OC)c1OC	-2	-1	0	0	0	-3
O=C(CSc1nnc(CCCN2C(=O)c3cccc4cccc(c34)C2=O)n1-c1ccccc1)NCCCO	13*	2	2	0	0	2
CCCCS(=N)(=O)CC[C@H](N)C(=O)O (stereo not given in full)	x	x	x	x	44	x
O=C(Nc1ccc(-c2cn3ccccc3n2)cc1)c1cccs1	25*	1	3	1	-16	2
Brc1ccc(/C=C/C=N/Nc2nc3ccccc3s2)cc1	40*	5	11	0	-29	1
COC(=O)CCCn1cc(CN2CC(N3CCN(CCN(C)C)CC3)CS2(=O)=O)nn1 (stereo not given)	x	0	x	0	x	x
O=C(Nc1ccc2ccccc2c1)c1ccc(Cl)cc1	-4	0	4	0	x	-6
C=CCN1C(=O)S/C(=C/c2ccsc2)C1=O	2	1	5	0	-5	4
CCOC(=O)c1cnc(-n2nc(C)cc2C)nc1NCc1ccc2c(c1)OCO2	0	0	19	4	87*	18
CCCCn1c(=O)[nH]c2nc3cc(NC(C)=O)ccc3nc2c1=O	1	2	0	0	-5	0
CC1CCN(S(=O)(=O)c2csc(C(=O)Nc3ccccc3)c2)CC1	-13	14	-3	1	77*	-5
